Key:
[1] = biological target: Sodium/potassium-transporting ATPase; experiment: Inhibition of Na+/K+-ATPase (unknown origin); assay type: protein-complex assay, Homo sapiens
[2] = Inhibition of isocitrate lyase (unknown origin)
[3] = Inhibition of sortase A (unknown origin)
A549 = experiment: Cytotoxicity against human A549 cells by MTT assay; assay type: functional; conditions: read-out: LC50 (the source's name)
In short: (§1)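 LC50 is the concentration giving a 50% drop in cell viability relative to untreated controls without inhibitor. It is read from dose–response curves for each sample and reported as mean ± SD of three independent experiments (n = 3).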

K562 [4] = experiment: Cytotoxicity against human K562 cells by MTT assay; assay type: functional; conditions: read-out: LC50 (the source's name); in short: as §1
K562 [5] = experiment: Ratio of doxorubicin LC50 to compound LC50 for human K562 cells; assay type: functional

| Compound | IC50 [1] [nM] | IC50 [2] [nM] | IC50 [3] [nM] | CC50 (A549) [nM] | CC50 (K562 [4]) [nM] | RatioLC50 (K562 [5]) |
| --- | --- | --- | --- | --- | --- | --- |
| CO[C@@H](NC(C)=O)[C@H](O)[C@]1(C)CC[C@H](C(C)C)[C@@H]1c1cc([C@]2(O)Cc3cc(O)c(=O)c(C)c4c3[C@@H](O2)[C@H](O)[C@]2(C)CC[C@H](C(C)C)[C@H]42)cc(O)c(=O)c1C | > 100000 | > 100000 | > 100000 | 100 | 120 | – |
| CC(=O)O[C@@H](C=O)[C@]1(C)CC[C@H](C(C)C)[C@@H]1c1cc([C@]2(O)Cc3cc(O)c(=O)c(C)c4c3[C@@H](O2)[C@H](O)[C@]2(C)CC[C@H](C(C)C)[C@H]42)cc(O)c(=O)c1C [GUKULENIN A] | > 100000 | > 100000 | > 100000 | 320 | 260 | – |
| COc1cccc2c1C(=O)c1c(O)c3c(c(O)c1C2=O)C[C@@](O)(C(=O)CO)C[C@@H]3O[C@H]1C[C@H](N)[C@H](O)[C@H](C)O1 [DOXORUBICIN] | – | – | – | 520 | 700 | – |
| Cc1c([C@H]2[C@@H](C(C)C)CC[C@@]2(C)C(=O)CNCCS(=O)(=O)O)cc([C@]2(O)Cc3cc(O)c(=O)c(C)c4c3[C@@H](O2)[C@H](O)[C@]2(C)CC[C@H](C(C)C)[C@H]42)cc(O)c1=O | > 100000 | > 100000 | > 100000 | 110 | 320 | – |
| CC(=O)N[C@H](O)[C@H](O)[C@]1(C)CC[C@H](C(C)C)[C@@H]1c1cc([C@]2(O)Cc3cc(O)c(=O)c(C)c4c3[C@@H](O2)[C@H](O)[C@]2(C)CC[C@H](C(C)C)[C@H]42)cc(O)c(=O)c1C | > 100000 | > 100000 | > 100000 | 550 | 440 | – |
| CC(=O)O[C@@H](C=O)[C@]1(C)CC[C@H](C(C)C)[C@@H]1c1cc(/C(O)=C/c2cc(O)c(=O)c(C)c3c2[C@@H](O)[C@H](O)[C@]2(C)CC[C@H](C(C)C)[C@H]32)cc(O)c(=O)c1C | > 100000 | > 100000 | > 100000 | 380 | 40 | 17 |

Source: ChEMBL document CHEMBL2417500, “Cytotoxic diterpenoid pseudodimers from the Korean sponge Phorbas gukhulensis” (J Nat Prod, 2013)
